# Laboratory results reported in ChEMBL document CHEMBL2311290 (J Med Chem, 2013).
# Activity calls are given as the source filed them. The rule behind the calls is not given here.
# Key:
# [1] = target: Coagulation factor XI (Homo sapiens) (UniProt P03951); experiment: Inhibition of human FXIa assessed as S-2366 hydrolysis at 250 uM after 10 mins by microplate reader analysis
# Procedure, shortened: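 Human FXIa at 0.765 nM final in pH 7.4 Tris buffer (150 mM NaCl, 0.1% PEG8000, 0.02% Tween80). It is preincubated 10 min at 37 °C with the agent or solvent, then 345 µM S-2366 is added. Initial rate of A405 increase gives residual activity relative to no-inhibitor control.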
# Plasma [2] = experiment: Ratio of concentration required to double clotting time for compound to enoxaparin in human plasma; format: functional
# Coagulation factor X = Coagulation factor X (Homo sapiens, UniProt P00742); experiment: Inhibition of human FXa after 60 secs by spectrophotometry
# Coagulation factor X, sequence (P00742 41-179 limits assumed): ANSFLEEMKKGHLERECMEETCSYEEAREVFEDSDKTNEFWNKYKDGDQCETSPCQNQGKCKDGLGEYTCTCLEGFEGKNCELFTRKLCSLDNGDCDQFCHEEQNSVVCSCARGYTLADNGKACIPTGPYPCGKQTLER
# Coagulation factor X, sequence (P00742 235-488 limits assumed): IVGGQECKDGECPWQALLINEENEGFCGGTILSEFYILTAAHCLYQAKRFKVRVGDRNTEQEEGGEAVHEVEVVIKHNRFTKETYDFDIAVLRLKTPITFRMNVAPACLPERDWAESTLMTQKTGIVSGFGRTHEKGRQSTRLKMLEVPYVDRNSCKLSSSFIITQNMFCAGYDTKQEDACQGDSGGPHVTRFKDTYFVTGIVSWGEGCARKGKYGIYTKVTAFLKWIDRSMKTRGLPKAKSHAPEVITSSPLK
# Blood [3] = experiment: Anticoagulant activity in human whole blood assessed as clot formation time at 190 ug/ml by thromboelastography (reference value: 6.0 mins); format: functional
# Procedure, shortened: (§1)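 Thromboelastography in sodium-citrated human whole blood at 37 °C. 340 µL of blood containing 10 µL of the agent (or high-purity water) is added to a cup holding 20 µL of 200 mM CaCl2 stock, oscillating through 4°45′ at 0.1 Hz. Clot force on a central pin is recorded and read out as R, α, MA and G.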
# Prothrombin = Prothrombin (Homo sapiens, UniProt P00734); experiment: Inhibition of human thrombin after 60 secs by spectrophotometry
# Procedure, shortened: (§2)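 Chromogenic substrate hydrolysis at pH 7.4 with at least six serially diluted concentrations of the agent. Residual activity is read spectrophotometrically and the IC50 is obtained from a dose–response fit. Substrate levels were set from its KM. Final enzyme/substrate: thrombin 6 nM/50 µM Spectrozyme TH; FXa 1.09 nM/125 µM; FXIIa 5 nM/125 µM; FIXa 89 nM/850 µM.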
# Plasma [4] = experiment: Anticoagulant activity in human plasma assessed as concentration required to double activated partial […] time; format: functional
# Procedure, shortened: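 Citrated pooled normal human plasma (90 µL) plus 10 µL of the test agent and 100 µL of prewarmed ellagic acid APTT reagent (0.2% ellagic acid). The mixture is incubated 4 min at 37 °C, then clotting is started with prewarmed 25 mM CaCl2 and read on a fibrometer. Clotting time versus concentration is fitted to a quadratic trend line to get the concentration that doubles it. Water or organic vehicle serves as the blank.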
# Blood [5] = experiment: Anticoagulant activity in human whole blood assessed as maximum amplitude at 135 ug/ml by thromboelastography (reference value: 59 mm); format: functional; procedure, shortened: as §1
# Blood [6] = experiment: Anticoagulant activity in human whole blood assessed as angle alpha at 190 ug/ml by thromboelastography (reference value: 56.4 deg); format: functional; procedure, shortened: as §1
# Blood [7] = experiment: Anticoagulant activity in human whole blood assessed as angle alpha at 20 ug/ml by thromboelastography (reference value: 56.4 deg); format: functional; procedure, shortened: as §1
# [8] = target: Coagulation factor XI (Homo sapiens) (UniProt P03951); conditions: 3 uM
# [9] = target: T1, Serine protease 1 (Bos taurus) (UniProt P00760); experiment: Inhibition of bovine trypsin at 1.8 mg/ml after 60 secs by spectrophotometry
# T1 sequence (whole entry): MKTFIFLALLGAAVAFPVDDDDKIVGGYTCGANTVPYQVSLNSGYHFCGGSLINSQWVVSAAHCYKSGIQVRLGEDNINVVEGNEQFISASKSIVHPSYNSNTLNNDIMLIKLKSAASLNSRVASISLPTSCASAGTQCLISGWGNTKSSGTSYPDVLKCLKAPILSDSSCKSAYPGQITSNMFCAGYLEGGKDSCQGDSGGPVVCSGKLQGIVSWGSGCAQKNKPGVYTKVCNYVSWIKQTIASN
# Procedure, shortened: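 Chromogenic substrate hydrolysis assay of bovine trypsin (72.5 ng/mL in the well) with 80 µM substrate, with substrate level chosen from its KM. Enzyme stock was in 50 mM Tris-HCl pH 7.4, 150 mM NaCl, 0.1% PEG8000, 0.02% Tween80. Fractional residual activity was read spectrophotometrically across at least six serial inhibitor dilutions to derive IC50.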
# Blood [10] = experiment: Anticoagulant activity in human whole blood assessed as clot formation time at 280 ug/ml by thromboelastography (reference value: 6.0 mins); format: functional; procedure, shortened: as §1
# [11] = target: T2, Coagulation factor VII (Homo sapiens) (UniProt P08709); experiment: Inhibition of human FVIIa at 3.7 mg/ml after 60 secs by spectrophotometry
# T2 sequence (whole entry): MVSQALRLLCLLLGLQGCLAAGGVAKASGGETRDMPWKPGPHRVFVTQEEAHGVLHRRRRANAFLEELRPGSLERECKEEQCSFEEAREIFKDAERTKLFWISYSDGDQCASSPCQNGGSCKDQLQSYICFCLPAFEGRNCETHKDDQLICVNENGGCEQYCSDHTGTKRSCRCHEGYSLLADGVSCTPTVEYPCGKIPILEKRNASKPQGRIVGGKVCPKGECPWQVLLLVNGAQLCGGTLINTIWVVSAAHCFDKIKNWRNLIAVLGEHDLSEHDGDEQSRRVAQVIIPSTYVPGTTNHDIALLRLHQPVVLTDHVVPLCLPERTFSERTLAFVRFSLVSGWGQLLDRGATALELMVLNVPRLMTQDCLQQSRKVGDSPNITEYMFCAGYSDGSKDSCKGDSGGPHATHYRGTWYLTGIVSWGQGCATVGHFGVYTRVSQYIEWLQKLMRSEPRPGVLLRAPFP
# Procedure, shortened: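 Chromogenic hydrolysis with at least six serial concentrations of the agent and spectrophotometric residual activity. Factor VIIa was 8 nM with 1000 µM Spectrozyme FVIIa plus 40 nM recombinant tissue factor. Bovine chymotrypsin was 500 ng/mL with 240 µM Spectrozyme CTY.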
# Plasma [12] = experiment: Anticoagulant activity in human plasma assessed as concentration required to double […] prothrombin time; format: functional
# Procedure, shortened: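 Prothrombin time is a one-stage recalcification assay read on a fibrometer. 10 µL of the agent is made up to 100 µL with citrated human plasma and incubated 30 s at 37 °C. Clotting is started with 200 µL of prewarmed thromboplastin-D. A quadratic trend line of clotting time versus concentration gives the concentration that doubles clotting time. Water or organic vehicle serves as the blank.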
# Coagulation factor XII = target: T3, Coagulation factor XII (Homo sapiens, UniProt P00748); experiment: (§3) Inhibition of FXIIa (unknown origin) after 60 secs by spectrophotometry; procedure, shortened: as §2
# T3 sequence (P00748 whole entry): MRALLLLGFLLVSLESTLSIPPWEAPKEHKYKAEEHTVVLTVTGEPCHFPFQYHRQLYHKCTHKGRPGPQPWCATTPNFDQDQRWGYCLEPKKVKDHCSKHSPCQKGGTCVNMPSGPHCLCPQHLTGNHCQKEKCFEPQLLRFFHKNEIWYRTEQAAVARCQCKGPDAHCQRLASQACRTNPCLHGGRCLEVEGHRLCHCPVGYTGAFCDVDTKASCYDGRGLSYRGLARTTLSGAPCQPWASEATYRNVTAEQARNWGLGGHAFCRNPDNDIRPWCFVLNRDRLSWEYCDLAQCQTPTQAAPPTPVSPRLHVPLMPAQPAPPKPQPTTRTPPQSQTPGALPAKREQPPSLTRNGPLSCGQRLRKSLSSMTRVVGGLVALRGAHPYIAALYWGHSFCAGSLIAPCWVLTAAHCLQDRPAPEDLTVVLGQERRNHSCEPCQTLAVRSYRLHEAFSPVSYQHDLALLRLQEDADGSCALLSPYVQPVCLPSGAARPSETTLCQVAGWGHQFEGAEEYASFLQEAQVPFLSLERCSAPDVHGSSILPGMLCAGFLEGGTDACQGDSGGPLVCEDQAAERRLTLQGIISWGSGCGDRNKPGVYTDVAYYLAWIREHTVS
# [13] = target: T4, Coagulation factor XII (Homo sapiens) (UniProt P00748); experiment: as §3; procedure, shortened: as §2
# T4 sequence (whole entry): T3 sequence (P00748 whole entry)
# Blood [14] = experiment: Anticoagulant activity in human whole blood assessed as maximum amplitude at 20 ug/ml by thromboelastography (reference value: 59 mm); format: functional; procedure, shortened: as §1
# Coagulation factor IX = Coagulation factor IX (Homo sapiens, UniProt P00740); experiment: Inhibition of human FIXa after 60 secs by spectrophotometry
# Coagulation factor IX, sequence (P00740 47-191 limits assumed): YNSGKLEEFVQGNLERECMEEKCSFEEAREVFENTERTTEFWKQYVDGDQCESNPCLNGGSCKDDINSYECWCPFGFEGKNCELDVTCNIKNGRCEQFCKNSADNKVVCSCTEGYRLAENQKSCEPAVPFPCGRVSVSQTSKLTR
# Coagulation factor IX, sequence (P00740 227-461 limits assumed): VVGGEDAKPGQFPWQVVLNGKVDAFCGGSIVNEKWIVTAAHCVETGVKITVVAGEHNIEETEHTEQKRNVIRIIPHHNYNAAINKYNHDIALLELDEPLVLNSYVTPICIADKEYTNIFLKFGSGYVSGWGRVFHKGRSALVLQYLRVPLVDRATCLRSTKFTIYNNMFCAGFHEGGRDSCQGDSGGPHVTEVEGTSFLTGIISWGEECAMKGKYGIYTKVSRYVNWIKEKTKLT
# Blood [15] = experiment: Anticoagulant activity in human whole blood assessed as clot formation time at 20 ug/ml by thromboelastography (reference value: 6.0 mins); format: functional; procedure, shortened: as §1
# Blood [16] = experiment: Anticoagulant activity in human whole blood assessed as maximum amplitude at 280 ug/ml by thromboelastography (reference value: 59 mm); format: functional; procedure, shortened: as §1
# Bos taurus = species: Bos taurus; experiment: Inhibition of bovine chymotrypsin at 1.8 mg/ml after 60 secs by spectrophotometry
# Blood [17] = experiment: Anticoagulant activity in human whole blood assessed as maximum amplitude at 190 ug/ml by thromboelastography (reference value: 59 mm); format: functional; procedure, shortened: as §1
# Blood [18] = experiment: Anticoagulant activity in human whole blood assessed as clot formation time at 135 ug/ml by thromboelastography (reference value: 6.0 mins); format: functional; procedure, shortened: as §1
# Blood [19] = experiment: Anticoagulant activity in human whole blood assessed as angle alpha at 135 ug/ml by thromboelastography (reference value: 56.4 deg); format: functional; procedure, shortened: as §1
# [20] = target: Coagulation factor XI (Homo sapiens) (UniProt P03951); experiment: Inhibition of human FXIa assessed as S-2366 hydrolysis at 300 uM after 10 mins by microplate reader analysis
# Procedure, shortened: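 Human FXIa (0.765 nM final) preincubated 10 min at 37 °C with inhibitor or solvent reference in pH 7.4 50 mM Tris-HCl, 150 mM NaCl, 0.1% PEG8000, 0.02% Tween80. S-2366 (345 µM) then added, and initial A405 rate read on a microplate reader. Residual activity is expressed relative to the no-inhibitor control. Highest concentration tested was 300 µM.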
# Coagulation factor XI (Homo sapiens), sequence (P03951 19-387 limits assumed): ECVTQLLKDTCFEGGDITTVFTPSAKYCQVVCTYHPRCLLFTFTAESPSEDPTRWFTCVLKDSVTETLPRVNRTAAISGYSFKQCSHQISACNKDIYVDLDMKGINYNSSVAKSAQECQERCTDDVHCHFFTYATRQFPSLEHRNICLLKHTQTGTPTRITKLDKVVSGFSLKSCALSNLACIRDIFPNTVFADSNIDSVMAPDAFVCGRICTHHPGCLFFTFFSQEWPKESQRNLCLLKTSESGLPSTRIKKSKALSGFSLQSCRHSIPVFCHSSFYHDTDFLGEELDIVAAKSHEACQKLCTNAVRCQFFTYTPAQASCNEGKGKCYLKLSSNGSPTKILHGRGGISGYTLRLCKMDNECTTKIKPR
# Coagulation factor XI (Homo sapiens), sequence (P03951 388-625 limits assumed): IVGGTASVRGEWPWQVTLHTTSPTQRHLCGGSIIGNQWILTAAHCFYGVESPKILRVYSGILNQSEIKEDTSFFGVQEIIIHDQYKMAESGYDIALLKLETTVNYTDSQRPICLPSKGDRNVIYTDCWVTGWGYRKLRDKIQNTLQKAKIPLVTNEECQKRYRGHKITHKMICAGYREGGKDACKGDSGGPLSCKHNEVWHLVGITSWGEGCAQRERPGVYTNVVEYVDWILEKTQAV
structure (smiles),measurement,setting,value
COc1cc([C@H]2Oc3cc([C@H]4Oc5cc(OS(=O)(=O)O)cc(O)c5C(=O)[C@@H]4OS(=O)(=O)O)ccc3O[C@@H]2COS(=O)(=O)O)ccc1OS(=O)(=O)O,inhibition,[1],inactive
O=C(O)C1Cc2c(OS(=O)(=O)O)ccc(OS(=O)(=O)O)c2CN1C(=O)CCCc1cc(OS(=O)(=O)O)ccc1OS(=O)(=O)O (centres undefined),inhibition,[1],inactive
O=C(O)C1Cc2c(OS(=O)(=O)O)ccc(OS(=O)(=O)O)c2CN1C(=O)CCCCc1cc(OS(=O)(=O)O)ccc1OS(=O)(=O)O (centres undefined),inhibition,[1],inactive
O=C(/C=C/c1ccc(OS(=O)(=O)O)c(OS(=O)(=O)O)c1)O[C@@H]1C[C@](O)(C(=O)O)C[C@@H](OS(=O)(=O)O)[C@H]1OS(=O)(=O)O,inhibition,[1],inactive
O=C(CCc1cc(OS(=O)(=O)O)ccc1OS(=O)(=O)O)N1CCc2cc(OS(=O)(=O)O)c(OS(=O)(=O)O)cc2C1,inhibition,[1],inactive
O=C(O)C1Cc2cc(OS(=O)(=O)O)c(OS(=O)(=O)O)cc2CN1C(=O)CCCc1cc(OS(=O)(=O)O)ccc1OS(=O)(=O)O (centres undefined),inhibition,[1],inactive
O=C(O)C1Cc2cc(OS(=O)(=O)O)c(OS(=O)(=O)O)cc2CN1C(=O)CCc1cc(OS(=O)(=O)O)ccc1OS(=O)(=O)O (centres undefined),inhibition,[1],inactive
O=C(OC[C@H]1O[C@@H](OC(=O)c2cc(OS(=O)(=O)[O-])c(O)c(OS(=O)(=O)[O-])c2)[C@H](OC(=O)c2cc(OS(=O)(=O)[O-])c(O)c(OS(=O)(=O)[O-])c2)[C@@H](OC(=O)c2cc(OS(=O)(=O)[O-])c(O)c(OS(=O)(=O)[O-])c2)[C@@H]1OC(=O)c1cc(OS(=O)(=O)[O-])c(O)c(OS(=O)(=O)[O-])c1)c1cc(OS(=O)(=O)[O-])c(O)c(OS(=O)(=O)[O-])c1.[Na+].[Na+].[Na+].[Na+].[Na+].[Na+].[Na+].[Na+].[Na+].[Na+] [sulfated pentagalloylglucoside],Ratio,Plasma [2],18
same,IC50,Coagulation factor X,136 µM
same,Time,Blood [3],37.8 min
same,IC50,Prothrombin,622 µM
same,2aPTT,Plasma [4],96 µg/mL
same,Activity,Blood [5],49.8 mm
same,Activity,Blood [6],9.4 degree
same,Activity,Blood [7],51.4 degree
same,Efficacy,[8],100%
same,inhibition,[9],inactive
same,Time,Blood [10],87.1 min
same,inhibition,[11],inactive
same,2PT,Plasma [12],298 µg/mL
same,IC50,Coagulation factor XII,131 µM
same,Efficacy,[13],55.7%
same,Activity,Blood [14],62 mm
same,IC50,Coagulation factor IX,582 µM
same,Time,Blood [15],6.6 min
same,Activity,Blood [16],15.1 mm
same,inhibition,Bos taurus,inactive
same,Activity,Blood [17],43.5 mm
same,Time,Blood [18],22.8 min
same,Activity,Blood [19],30.6 degree
O=C(CCCc1cc(OS(=O)(=O)O)ccc1OS(=O)(=O)O)N1CCc2c(ccc(OS(=O)(=O)O)c2OS(=O)(=O)O)C1,inhibition,[1],inactive
O=C(O)C1Cc2cc(OS(=O)(=O)O)c(OS(=O)(=O)O)cc2CN1C(=O)CCCCc1cc(OS(=O)(=O)O)ccc1OS(=O)(=O)O (centres undefined),inhibition,[1],inactive
O=C(O)C1Cc2c(OS(=O)(=O)O)ccc(OS(=O)(=O)O)c2CN1C(=O)CCc1cc(OS(=O)(=O)O)ccc1OS(=O)(=O)O (centres undefined),inhibition,[1],inactive
O=C(OC[C@H]1O[C@@H](OC(=O)c2cc(O)c(O)c(O)c2)[C@H](OC(=O)c2cc(O)c(O)c(O)c2)[C@@H](OC(=O)c2cc(O)c(O)c(O)c2)[C@@H]1OC(=O)c1cc(O)c(O)c(O)c1)c1cc(O)c(O)c(O)c1,inhibition,[20],inactive
